For orientation: inhibition in vivo means the drop in the measured response relative to a control, in per cent. Usually IC50 stands for the concentration that inhibits the measured activity by half.

Experimental findings from ChEMBL document CHEMBL3232916, “1-(4-Methoxyphenyl)-5-(3,4,5-trimethoxyphenyl)-1H-1,2,4-triazole-3-carboxamides: synthesis, molecular modeling, evaluation of their anti-inflammatory activity and ulcerogenicity” (Eur J Med Chem, 2014) are described below.

The test system of series [1] is Rattus norvegicus. In words: Antiinflammatory activity in albino rat assessed as inhibition of carrageenan-induced paw edema at 0.28 mmol/kg, po administered 30 mins before carrageenan challenge measured after 3 hrs relative to control. It counts as functional. In short, it runs like this:
(§1)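 Male albino rats, n = 4 per group. Dosed orally as a suspension in 0.5% w/v CMC in water; controls received CMC alone. 0.1 mL of freshly prepared 1% carrageenan in saline was injected subplantar into the right hind paw 30 min after dosing, with saline in the left paw. Right paw thickness was read by Vernier caliper before and at 1–5 h. Result is % decrease in edema vs control, mean ± S.E.M.; one-way ANOVA.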
On the technique in general: Carrageenan injected into the paw causes an acute inflammation.

Series [2] has as its system Rattus norvegicus. In words: Ulcerogenic effect in albino rat assessed as ulcer index at 0.28 mmol/kg, po. In kind it is toxicity, organism-based. As to conditions: in vivo. In short, it runs like this: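 Rat gastric ulcers were graded by area: level I <1 mm², level II 1–3 mm², level III >3 mm². Ulcer index = 1×(level I count) + 2×(level II) + 3×(level III). Reported as mean ± S.E.M., n = 4.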

Series [3] relates to Rattus norvegicus. In words: Antiinflammatory activity in albino rat assessed as inhibition of carrageenan-induced paw edema at 0.28 mmol/kg, po administered 30 mins before carrageenan challenge measured after 5 hrs relative to control. It counts as functional. In short, it runs like this:
as §1

For series [4], the system named is Rattus norvegicus. Briefly: Antiinflammatory activity in albino rat assessed as inhibition of carrageenan-induced paw edema at 0.28 mmol/kg, po administered 30 mins before carrageenan challenge measured after 1 hr relative to control. In kind it is functional. In outline: as §1
The subject of series [5] is Rattus norvegicus. In words: Antiinflammatory activity in albino rat assessed as inhibition of carrageenan-induced paw edema at 0.28 mmol/kg, po administered 30 mins before carrageenan challenge measured after 2 hrs relative to control. It counts as functional. In outline: as §1
Series [6] concerns Rattus norvegicus. Briefly: Antiinflammatory activity in albino rat assessed as inhibition of carrageenan-induced paw edema at 0.28 mmol/kg, po administered 30 mins before carrageenan challenge measured after 4 hrs relative to control. In kind it is functional. In short, it runs like this:
as §1

Series [7] addresses T1, Prostaglandin G/H synthase 1 (Ovis aries, UniProt P05979).
T1 sequence (P05979 whole entry): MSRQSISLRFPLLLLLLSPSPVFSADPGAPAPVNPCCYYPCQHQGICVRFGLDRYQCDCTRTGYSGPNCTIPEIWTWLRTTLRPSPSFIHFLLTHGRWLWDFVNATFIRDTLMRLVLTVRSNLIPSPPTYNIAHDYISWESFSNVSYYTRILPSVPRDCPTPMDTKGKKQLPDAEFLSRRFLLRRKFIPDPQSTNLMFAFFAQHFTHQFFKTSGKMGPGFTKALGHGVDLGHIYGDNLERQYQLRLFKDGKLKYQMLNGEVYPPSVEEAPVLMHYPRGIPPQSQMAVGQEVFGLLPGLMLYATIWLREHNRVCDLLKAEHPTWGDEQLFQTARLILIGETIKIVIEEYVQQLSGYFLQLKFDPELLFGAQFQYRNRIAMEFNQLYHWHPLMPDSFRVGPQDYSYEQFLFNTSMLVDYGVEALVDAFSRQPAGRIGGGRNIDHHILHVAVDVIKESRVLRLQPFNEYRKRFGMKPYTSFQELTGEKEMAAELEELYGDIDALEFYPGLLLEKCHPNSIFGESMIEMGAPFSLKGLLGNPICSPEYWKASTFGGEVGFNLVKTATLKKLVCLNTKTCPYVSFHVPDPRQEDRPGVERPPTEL
Briefly: Inhibition of ovine COX1 assessed as prostaglandin F2alpha level.

In series [8] the test system is Rattus norvegicus. Briefly: Antiinflammatory activity in albino rat assessed as inhibition of carrageenan-induced paw edema at 0.28 mmol/kg, po administered 30 mins before carrageenan challenge measured after 3 hrs relative to indomethacin. It counts as functional. As to conditions: read-out: INH. In short, it runs like this:
(§2)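 Calculated from the 3 h % edema inhibition in carrageenan paw edema (male albino rats, oral dosing in 0.5% CMC 30 min before 1% carrageenan subplantar injection). Expressed as % of the inhibition given by the reference drug in the same assay.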

The target of series [9] is T2, Prostaglandin G/H synthase 2 (Homo sapiens, UniProt P35354).
T2 sequence (P35354 whole entry): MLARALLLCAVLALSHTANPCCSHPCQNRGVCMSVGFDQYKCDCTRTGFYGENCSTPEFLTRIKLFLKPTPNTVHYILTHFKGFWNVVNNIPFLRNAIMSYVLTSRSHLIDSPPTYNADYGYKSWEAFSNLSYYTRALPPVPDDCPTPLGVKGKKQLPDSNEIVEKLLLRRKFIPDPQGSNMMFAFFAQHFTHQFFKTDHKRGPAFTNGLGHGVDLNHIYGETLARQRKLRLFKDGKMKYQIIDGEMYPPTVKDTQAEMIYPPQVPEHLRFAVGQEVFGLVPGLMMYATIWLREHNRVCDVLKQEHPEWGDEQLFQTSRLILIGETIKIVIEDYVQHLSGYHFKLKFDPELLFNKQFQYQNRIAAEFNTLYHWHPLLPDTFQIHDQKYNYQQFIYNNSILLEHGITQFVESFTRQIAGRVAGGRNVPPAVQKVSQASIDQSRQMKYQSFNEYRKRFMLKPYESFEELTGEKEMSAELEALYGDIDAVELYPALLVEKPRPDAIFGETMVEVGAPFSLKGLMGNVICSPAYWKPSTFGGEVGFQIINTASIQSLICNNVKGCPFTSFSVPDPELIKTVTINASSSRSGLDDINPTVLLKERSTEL
Briefly: Inhibition of human recombinant COX2 assessed as prostaglandin F2alpha level.

The subject of series [10] is Rattus norvegicus. In words: Antiinflammatory activity in albino rat assessed as inhibition of carrageenan-induced paw edema at 0.28 mmol/kg, po administered 30 mins before carrageenan challenge measured after 3 hrs relative to celecoxib. It counts as functional. As to conditions: read-out: INH. In short, it runs like this: as §2

Molecules are shown by their SMILES.

In the case of `Cc1ccc(-c2cc(C(F)(F)F)nn2-c2ccc(S(N)(=O)=O)cc2)cc1` [CELECOXIB], the inhibition in vivo at 280 µmol/kg is 68% in series [1]; 51% in series [3]; 42% in series [4]; 48% in series [5]; 57% in series [6]. Moreover, the UI in [2] is given as 0.5.
For the molecule `COc1ccc(-n2nc(C(=O)Nc3ccc(Br)cc3)nc2-c2cc(OC)c(OC)c(OC)c2)cc1`, the half-inhibitory concentration (IC50) in [7] and in [9] was more than 100 µM in each case. Besides, the inhibition in vivo at 280 µmol/kg in [1] was determined as 66%; in [3], 57%; in series [4], 40%; in [5], 50%; in series [6], 59%. Besides, the paw edema inhibition relative to indomethacin at 280 µmol/kg in series [8] turned out to be 85%. Also, in [2], the UI is 1.8. Also, the paw edema inhibition relative to celecoxib at 280 µmol/kg in series [10] was 97%.
Regarding `COc1ccc(-n2nc(C(=O)Nc3ccc(C)cc3)nc2-c2cc(OC)c(OC)c(OC)c2)cc1`, the inhibition in vivo at 280 µmol/kg in series [1] is 60%; in [3], 42%; in [4], 38%; in series [5], 60%; in series [6] it was 58%. Also, the paw edema inhibition relative to indomethacin at 280 µmol/kg in series [8] was determined as 77%. Also, the UI in series [2] was determined as 5.5. Also, in series [10], the paw edema inhibition relative to celecoxib at 280 µmol/kg is 88%.
Consider `COc1ccc(-n2nc(C(=O)Nc3ccc(OC)c(OC)c3)nc2-c2cc(OC)c(OC)c(OC)c2)cc1`, for which the IC50 in [7] and in series [9] was more than 100 µM throughout. For the same molecule, the inhibition in vivo at 280 µmol/kg was 78% in [1]; 61% in [3]; 57% in series [4]; 68% in series [5]; 70% in series [6]. Further, in [8], the paw edema inhibition relative to indomethacin at 280 µmol/kg is 100%. Moreover, the UI in [2] is recorded as 7. Further, in series [10], the paw edema inhibition relative to celecoxib at 280 µmol/kg came to 115%.
On to `COc1ccc(-n2nc(C(=O)Nc3ccc(O)cc3)nc2-c2cc(OC)c(OC)c(OC)c2)cc1`, for which the inhibition in vivo at 280 µmol/kg in series [1] came out at 50%; in series [3] it was 27%; in [4] it was 36%; in series [5], 35%; in series [6] it was 37%. The paw edema inhibition relative to indomethacin at 280 µmol/kg in [8] turned out to be 64%. Moreover, the UI in series [2] is recorded as 1. Further, the paw edema inhibition relative to celecoxib at 280 µmol/kg in series [10] stood at 74%.
Take `COc1ccc(-n2nc(C(=O)Nc3ccccc3)nc2-c2cc(OC)c(OC)c(OC)c2)cc1`: the inhibition in vivo at 280 µmol/kg in series [1] turned out to be 54%; in series [3], 46%; in [4], 45%; in series [5] it was 51%; in series [6], 50%. In addition, the paw edema inhibition relative to indomethacin at 280 µmol/kg in [8] was 69%. The UI in series [2] was 4. Besides, the paw edema inhibition relative to celecoxib at 280 µmol/kg in [10] was found to be 79%.
In the case of `COc1ccc(-n2nc(C(=O)Nc3ccc(Cl)cc3)nc2-c2cc(OC)c(OC)c(OC)c2)cc1`, the IC50 in series [7] and in series [9] was more than 100 µM throughout. Besides, the inhibition in vivo at 280 µmol/kg in series [1] was found to be 78%; in series [3], 70%; in series [4], 55%; in series [5] it was 70%; in [6], 75%. In addition, the paw edema inhibition relative to indomethacin at 280 µmol/kg in [8] amounted to 100%. The UI in series [2] worked out at 5. In series [10], the paw edema inhibition relative to celecoxib at 280 µmol/kg amounted to 115%.
In the case of `CCNC(=O)c1nc(-c2cc(OC)c(OC)c(OC)c2)n(-c2ccc(OC)cc2)n1`, the inhibition in vivo at 280 µmol/kg in [1] amounted to 69%; in series [3], 52%; in [4], 60%; in series [5] it was 68%; in series [6], 58%. Moreover, in series [8], the paw edema inhibition relative to indomethacin at 280 µmol/kg is 88%. Moreover, the UI in series [2] was found to be 9. Besides, in [10], the paw edema inhibition relative to celecoxib at 280 µmol/kg turned out to be 101%.
Consider `COc1ccc(-n2nc(C(N)=O)nc2-c2cc(OC)c(OC)c(OC)c2)cc1`, for which the inhibition in vivo at 280 µmol/kg in series [1] worked out at 72%; in [3] it was 64%; in series [4], 40%; in series [5], 59%; in [6], 71%. Further, in [8], the paw edema inhibition relative to indomethacin at 280 µmol/kg stood at 92%. For the same molecule, the UI in [2] was 9. Moreover, in [10], the paw edema inhibition relative to celecoxib at 280 µmol/kg amounted to 106%.
With `COc1ccc(-n2nc(C(=O)Nc3ccc(C(=O)O)cc3)nc2-c2cc(OC)c(OC)c(OC)c2)cc1`, the inhibition in vivo at 280 µmol/kg turned out to be 74% in [1]; 60% in [3]; 50% in series [4]; 57% in series [5]; 69% in series [6]. Moreover, in series [8], the paw edema inhibition relative to indomethacin at 280 µmol/kg is 95%. In addition, the UI in series [2] was found to be 12. The paw edema inhibition relative to celecoxib at 280 µmol/kg in series [10] was found to be 109%.
Turning to `COc1ccc(-n2nc(C(=O)Nc3cccc(C(F)(F)F)c3)nc2-c2cc(OC)c(OC)c(OC)c2)cc1`, the inhibition in vivo at 280 µmol/kg came out at 65% in series [1]; 50% in [3]; 48% in series [4]; 55% in [5]; 56% in series [6]. Further, the paw edema inhibition relative to indomethacin at 280 µmol/kg in series [8] was 83%. Moreover, the UI in [2] came out at 5. For the same molecule, the paw edema inhibition relative to celecoxib at 280 µmol/kg in series [10] was 96%.
Turning to `COc1ccc(NC(=O)c2nc(-c3cc(OC)c(OC)c(OC)c3)n(-c3ccc(OC)cc3)n2)cc1`, the inhibition in vivo at 280 µmol/kg in series [1] turned out to be 67%; in [3] it was 51%; in series [4], 39%; in series [5] it was 45%; in [6] it was 63%. The paw edema inhibition relative to indomethacin at 280 µmol/kg in series [8] was 86%. In addition, the UI in [2] is 4.5. In addition, the paw edema inhibition relative to celecoxib at 280 µmol/kg in series [10] came to 99%.
As for `COc1ccc(-n2nc(C(=O)Nc3ccccc3OC)nc2-c2cc(OC)c(OC)c(OC)c2)cc1`, the inhibition in vivo at 280 µmol/kg in series [1] worked out at 30%; in series [3], 10%; in series [4], 52%; in [5], 57%; in series [6], 24%. For the same molecule, the paw edema inhibition relative to indomethacin at 280 µmol/kg in series [8] is 38%. Also, the UI in [2] is reported as 5. Besides, the paw edema inhibition relative to celecoxib at 280 µmol/kg in [10] is 44%.
